Most compounds without a hit are left out; they make up all but 2.2% or so of the library.
Scp-1 inhibitor – blocks human Scp-1 phosphatase activity. Q9GZU7. Recombinant Scp1, phosphopeptide, malachite green phosphate absorbance. inhibition, % at 20 µM. 0.88% of 340,000 active. AID 493091;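 active means inhibition above about 50% at 20 µM, limit read from the data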;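 further: plate controls were DMSO wells with enzyme for no effect and wells lacking enzyme for full effect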
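assay system = SCP-1 phosphatase catalytic domain, residues 76-261 | buffer or medium = 50 mM Tris acetate pH 5.5, 0.005% Tween-20, 10 mM MgCl2 | incubation = enzyme reaction 45 min at room temperature, colour 5 min, stabilisation 30 min | signal = Phosphate-binding colour reagent, absorbance read at 630 nm | measure = % inhibition at 20 µM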
SUMO1-SIM PPI – alters human SUMO1 binding to SIM partners | P63165 | SUMO1 binding to a labelled peptide, TR-FRET, 1 h | inhibition, % at 20 µM | 0.33% of 360,000 active; in the data active means inhibition above about 37%
GRK2 inh – inhibitors of human GRK2 displacing RNA aptamer; P25098; bead flow cytometry, FAM-aptamer displacement from GRK2; inhibition of aptamer binding, % at 10 µM; 0.59% of 330,000 active; AID 488847;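 active means inhibition of aptamer binding above 40%, roughly 3 SD of noise, on plates passing a quality check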;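 further: median bead fluorescence of bound FAM aptamer so fluorescent compounds give negative values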
DNMT1 block – inhibitors of human DNMT1; P26358; DNMT1 molecular beacon, Hinp1I cleavage, fluorescence; inhibition (reported as % activation of signal), % at 10 µM; 0.83% of 360,000 active; AID 588458; in the data active means inhibition above about 50%
Target sequence (P26358 504-1616 limits assumed): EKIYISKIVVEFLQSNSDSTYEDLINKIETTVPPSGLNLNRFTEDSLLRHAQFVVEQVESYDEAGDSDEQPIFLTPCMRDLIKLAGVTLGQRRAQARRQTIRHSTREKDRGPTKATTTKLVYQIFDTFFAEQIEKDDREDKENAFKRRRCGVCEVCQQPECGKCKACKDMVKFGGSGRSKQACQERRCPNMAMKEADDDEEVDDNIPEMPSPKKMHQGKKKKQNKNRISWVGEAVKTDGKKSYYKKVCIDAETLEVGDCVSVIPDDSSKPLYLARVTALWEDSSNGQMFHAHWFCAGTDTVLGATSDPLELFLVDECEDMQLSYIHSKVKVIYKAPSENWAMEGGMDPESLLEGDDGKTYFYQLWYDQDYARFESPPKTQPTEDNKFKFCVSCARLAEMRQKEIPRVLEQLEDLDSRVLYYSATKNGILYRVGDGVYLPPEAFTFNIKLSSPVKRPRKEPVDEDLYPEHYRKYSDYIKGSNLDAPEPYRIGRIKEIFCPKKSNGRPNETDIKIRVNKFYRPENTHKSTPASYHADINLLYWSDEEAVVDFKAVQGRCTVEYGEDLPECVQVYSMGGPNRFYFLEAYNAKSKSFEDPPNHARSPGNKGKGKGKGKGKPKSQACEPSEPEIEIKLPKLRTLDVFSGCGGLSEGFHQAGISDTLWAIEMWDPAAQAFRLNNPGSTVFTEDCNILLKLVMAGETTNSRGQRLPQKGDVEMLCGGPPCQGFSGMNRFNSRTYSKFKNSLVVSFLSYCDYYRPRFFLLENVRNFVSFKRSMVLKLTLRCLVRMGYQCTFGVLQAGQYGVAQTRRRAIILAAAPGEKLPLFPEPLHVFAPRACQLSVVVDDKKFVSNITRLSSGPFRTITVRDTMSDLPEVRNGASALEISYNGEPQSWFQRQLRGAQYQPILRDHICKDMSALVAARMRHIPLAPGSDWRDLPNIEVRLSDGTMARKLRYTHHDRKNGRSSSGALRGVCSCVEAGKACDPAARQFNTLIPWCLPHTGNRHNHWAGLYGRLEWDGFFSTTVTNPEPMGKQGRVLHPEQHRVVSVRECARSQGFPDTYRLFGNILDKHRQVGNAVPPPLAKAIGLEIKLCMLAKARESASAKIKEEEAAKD
STEP inh – STEP (human) phosphatase inhibition | P54829 | recombinant STEP, OMFP fluorogenic substrate, fluorescence | inhibition, % at 20 µM | 0.25% of 360,000 active | AID 588621;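 active means inhibition at 20 µM, scaled per plate between control wells, above about 37%, limit read from the data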;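 further: 0% = DMSO with enzyme and substrate and 100% = substrate only without enzyme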
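Also added – OMFP at 25 µM · Test system – STEP tyrosine phosphatase · Technique – FITC-channel fluorescence of OMFP product · Schedule – 20 min at room temperature, dark · Evaluation – control-normalized % inhibition with plate pattern correction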
LMPTP inh – LMPTP (human) inhibition; 0.22% of 360,000 active; recombinant LMPTP-A, OMFP fluorogenic substrate, fluorescence intensity; inhibition, % at 20 µM; P24666;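 active means compounds that cut the enzyme signal by at least half of the control window in the single-dose screen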;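 further: plate controls were DMSO wells with enzyme plus substrate for no effect and substrate without enzyme for full effect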
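Test system: LMPTP-A phosphatase enzyme; input: 0.625 nM LMPTP-A final; reagent: OMFP substrate, 400 µM final; compound dosing: 20 µM single dose, 3% DMSO; incubation: 50 min dark incubation at room temperature; measured by: endpoint fluorescence intensity from OMFP dephosphorylation; measure: % inhibition relative to no-enzyme and uninhibited control wells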
DNMT1 inh conf – confirmation of human DNMT1 inhibitors | inhibition, % at 10 µM | 8% of 2,300 active | shares compounds with DNMT1 block | DNMT1 molecular beacon HinP1I cleavage, fluorescence | AID 602385;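 active means average inhibition of at least 30% in the single-concentration confirmation test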
DNMT1 interf – beacon fluorescence artifact counter-screen. AID 602387. shares compounds with DNMT1 block. DNMT1 molecular beacon spectral interference counterscreen, fluorescence 485/520. 1% of 2,300 active. activation (fluorescence interference), % at 10 µM;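 active means activation of at least 30% at 10 µM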;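 further: DNMT1 catalytic domain with a HinP1I cleavage step and a FAM/dabcyl DNA beacon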
STEP conf – confirmation of human STEP phosphatase inhibitors; inhibition, % at 20 µM; recombinant STEP, OMFP fluorogenic substrate, fluorescence; 32% of 520 active; shares compounds with STEP inh; AID 623866; call rule not given here;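 further: 0% = enzyme with substrate plus DMSO and 100% = substrate without enzyme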
* = called active by the depositor; nt = not tested or not shown.

SMILES | Scp-1 inhibitor | SUMO1-SIM PPI | GRK2 inh | DNMT1 block | STEP inh | LMPTP inh | DNMT1 inh conf | DNMT1 interf | STEP conf
CCN(C(=O)COC(=O)/C=C/c1ccc(F)cc1)C1CCCCC1 | -1 | -7 | 0 | -5 | -1 | 2 | nt | nt | nt
O=c1c2ccccc2nc2sc(Nc3cccc(Cl)c3)nn12 | 41 | -230 | 0 | 107* | 70* | 72* | 0 | 0 | 10
O=C(Nc1nnc(-c2ccc(Cl)cc2)o1)c1nc2ccccc2s1 | -10 | 7 | 2 | -12 | 72* | 15 | nt | nt | 5
CC(=O)OCC1=C(C(=O)O)N2C(=O)[C@@H](NC(=O)Cc3ccccc3)[C@H]2SC1 | 33 | 3 | nt | -2 | 0 | 0 | nt | nt | nt
Cc1ccc(C(=O)NCC(=O)Nc2ccc3c(c2)CCC3)cc1C | -3 | 1 | nt | 9 | -4 | -1 | nt | nt | nt
N#Cc1c(N)[nH]c(C(=O)c2ccccc2)c1-c1ccc(Cl)cc1 | nt | 1 | nt | nt | nt | 4 | nt | nt | nt
Cc1cc2nc(C3CCCCC3)c(Cc3cccc(F)c3)n2c(C)c1Br | nt | 5 | nt | 19 | 0 | 3 | nt | nt | nt
O=C(CSc1nc(-c2ccccc2)cs1)NC(=O)NCc1ccco1 | -5 | 4 | 1 | -8 | 1 | 1 | nt | nt | nt
Cc1ccc(NC(=O)c2ccc3nc(N4CCOCC4)sc3c2)c(Cl)c1 | -10 | 5 | 0 | 53* | 84* | 0 | -2 | -4 | 54*
CCCN(CC(=O)Nc1ccccc1OC)C(=O)Cc1ccc2c(c1)CCC2 | -5 | 0 | 7 | -3 | 71* | 0 | nt | nt | 46*
Nc1c2c(=O)oc(-c3ccccc3)cc2nn1-c1ccccc1 | -5 | -12 | 1 | -3 | -7 | 2 | nt | nt | nt
COc1cccc(/C=N/Nc2ncnc3c2[nH]c2ccc(C)cc23)c1OC | 20 | 90* | 0 | 60* | 77* | 26 | 1 | -3 | 4
CC[n+]1c(/C=C(\C)SC)sc2ccccc21 | 0 | -3 | 5 | 3 | 3 | 2 | nt | nt | nt
Cc1nc(S/C(=C\c2ccc(OCc3ccccc3Cl)cc2)C(=O)O)n[nH]1 | 11 | 5 | 1 | -5 | 2 | -2 | nt | nt | nt
N#CC1=C(Nc2ccccc2Cl)SC2(CCCC2)NC1=O | nt | 5 | nt | -1 | -2 | -1 | nt | nt | nt
Cc1cccc(C(=O)NCC(=O)N(C)Cc2nc3ccccc3c(=O)[nH]2)c1 | -2 | 0 | 0 | 3 | 97* | 0 | nt | nt | 5
N#Cc1ccccc1OCC(=O)Nc1ccc2c(c1)OCO2 | nt | -5 | nt | -6 | 0 | 1 | nt | nt | nt
O=C(OCc1cn([C@H]2C[C@H](c3ccc(Cl)cc3)N(CC3CCCCC3)C[C@@H]2O)nn1)c1ccccc1 | nt | -3 | nt | -5 | -2 | 1 | nt | nt | nt
CNC(=O)C[C@@H]1C(=O)N(CCc2ccccc2)CC1(C)C | nt | 8 | nt | 3 | 6 | -1 | nt | nt | nt
CC(C)(O)C#Cc1ccc(CNC[C@H]2O[C@@H](n3cnc4c(N)ncnc43)[C@H](O)[C@@H]2O)s1 | 7 | -2 | 4 | 1 | 0 | -1 | nt | nt | nt
Cc1nc(NC(N)=S)sc1C(=O)Nc1ccccc1 | 3 | 0 | 1 | 1 | 50* | 11 | nt | nt | 16
CC(=O)Nc1cc(C(=O)O)ccc1S(=O)(=O)c1ccc(C)cc1 | 25 | -1 | 0 | 3 | -8 | 1 | nt | nt | nt
NS(=O)(=O)c1ccc(Nc2nc(-c3ccc(F)cc3)cs2)cc1 | -3 | -3 | 0 | -6 | -4 | 3 | nt | nt | nt
COc1cc(CN2CCC(Oc3cc(C(=O)NC4CC4)ccc3OC)CC2)cc(OC)c1 | 0 | 3 | 1 | 3 | -2 | 1 | nt | nt | nt
COc1ccccc1-c1csc(-n2ncc(C#N)c2N)n1 | nt | 95* | 0 | 76* | 61* | 41 | 12 | 0 | 19
SMILES | Scp-1 inhibitor | SUMO1-SIM PPI | GRK2 inh | DNMT1 block | STEP inh | LMPTP inh | DNMT1 inh conf | DNMT1 interf | STEP conf
Cc1ccc2nc(NC(=O)c3ccc(S(=O)(=O)N4CCCc5ccccc54)cc3)sc2c1 | -6 | 1 | 0 | 95* | 121* | 1 | 3 | 4 | -5
O=C(CCCCCn1c(=S)[nH]c2cc3c(cc2c1=O)OCO3)N1CCN(c2ccccc2)CC1 | -6 | 1 | 1 | 66* | 4 | 2 | -2 | -6 | nt
CCOC(=O)c1ccc(CNS(=O)(=O)c2c(C)ccc3nsnc23)o1 | 1 | -21 | 0 | 69* | 0 | -1 | 4 | 4 | nt
S=C(NCCCN1CCOCC1)Nc1ccc(-c2nc3ccccc3[nH]2)cc1 | -5 | 4 | 1 | -10 | 65* | 0 | nt | nt | 40*
O=C1CSC(c2nn(-c3ccccc3)cc2-c2cc3ccccc3oc2=O)N1Cc1ccco1 (stereo not drawn) | -9 | 2 | 0 | 2 | 3 | -1 | nt | nt | nt
S=C(NCCCN1CCOCC1)Nc1cccc(-c2nnc3n2CCCCC3)c1 | -1 | 2 | 4 | 12 | 42* | 0 | nt | nt | 23
Cn1nnc(NCc2cc(Br)ccc2OCc2ccccc2F)n1 | -6 | 1 | 0 | 77* | 66* | -1 | 0 | 5 | 24
O=c1c2c3nc4ccccc4nc3n(-c3ccc4c(c3)OCCO4)c2ncn1C1CCCC1 | 85* | -14 | 0 | 72* | 51* | 26 | 3 | -6 | -3
CN(C)N1C(N)=C(C#N)C(c2ccc(Cl)cc2)C2=C1CCCC2=O (stereo not drawn) | -9 | 4 | 2 | 1 | 1 | -1 | nt | nt | nt
CC1(C)CC(=O)C(C=NCC2CCN(C(=O)Cc3ccccc3)CC2)=C(O)C1 | 4 | 70* | 3 | 76* | 48* | 15 | 4 | 2 | 0
COc1ccc(-c2nc3ccc(Br)cn3c2Cc2ccsc2)cc1OC | nt | 8 | nt | -26 | -2 | 1 | nt | nt | nt
C=CCC[C@@H](Cc1ccc(F)cc1)C(=O)OC[C@@H](Cc1c[nH]c2ccccc12)NC(=O)[C@@H](CC=C)CC(=O)N(CCO)Cc1ccccc1 | -17 | 9 | 0 | 60* | -3 | 17 | 9 | 13 | nt
C/C(CC(=O)Nc1ccc2c(c1)OCCO2)=N\NC(=O)COc1ccccc1C | 2 | 1 | 1 | -2 | 50* | 0 | nt | nt | 6
O=C(Nc1ccccc1)N1CCCC2CCCCC21 (stereo not drawn) | 1 | -5 | 5 | -2 | -5 | -2 | nt | nt | nt

Source: PubChem
